We go through 1 compound from ChEMBL document CHEMBL1143104, “Identification and characterization of pyrrolidine diastereoisomers as potent functional agonists and antagonists of the human melanocortin-4 receptor” (Bioorg Med Chem Lett, 2008).

One series deals with Melanocortin receptor 3 (Homo sapiens, UniProt P41968). Put plainly: Binding affinity to MC3R.
The nature of series [1]: Apparent permeability across human Caco-2 cells from apical to basolateral side. In kind it is ADME, cell-based. An outline of the steps:
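Caco-2 monolayer permeability, apical-to-basolateral Papp in nm/s. The (b to a)/(a to b) ratio was also determined as an efflux measure.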
(In general: Caco-2 monolayers are a common model of the intestinal barrier.)

Series [2] is described as follows: Cmax in rat at 10 mg/kg, po. The series is classed as ADME, organism-based. Further details: dose 10 mg/kg, route oral. The following applies: in vivo. The procedure, abridged: (§1)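 Rat pharmacokinetics: single 2.5 mg/kg iv injection and separately 10 mg/kg oral gavage. Plasma CL, Vd, t1/2, AUC, Cmax, Tmax and oral bioavailability were derived. Whole-brain concentration was measured at 1 and 4 h after oral dosing and expressed as a brain/plasma ratio. Values are the average of three animals.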

Series [3] is described as follows: AUC in rat at 10 mg/kg, po. In kind it is ADME, organism-based. More on the design: dose 10 mg/kg, route oral. The note with it: plasma. The procedure, abridged: as §1
Series [4] is described as follows: Half life in rat at 2.5 mg/kg, iv. The series is classed as ADME, organism-based. Further details: dose 2.5 mg/kg, route intravenous. The following applies: in vivo. An outline of the steps:
as §1

A short description of series [5]: Clearance in rat at 2.5 mg/kg, iv. More on the design: dose 2.5 mg/kg, route intravenous. The note with it: in vivo. In kind it is ADME, organism-based. An outline of the steps:
as §1

Series [6] addresses T1, Melanocortin receptor 4 (Homo sapiens, UniProt P32245). Description: Displacement of [125I]NDP-MSH from human MC4 receptor expressed in HEK293 cells. In kind it is cell-based. The procedure, abridged: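 HEK293 cells expressing human MC4R, radioligand competition binding with [125I]-NDP-MSH. Ki values are the average of two or more independent measurements.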
On the technique in general: Loss of bound radioactivity is the signal in a displacement assay; it reports binding, not function.

The next series deals with Melanocortin receptor 5 (Homo sapiens, UniProt P33032). Description: Binding affinity to MC5R.
Chain of Melanocortin receptor 5 (P33032 whole entry): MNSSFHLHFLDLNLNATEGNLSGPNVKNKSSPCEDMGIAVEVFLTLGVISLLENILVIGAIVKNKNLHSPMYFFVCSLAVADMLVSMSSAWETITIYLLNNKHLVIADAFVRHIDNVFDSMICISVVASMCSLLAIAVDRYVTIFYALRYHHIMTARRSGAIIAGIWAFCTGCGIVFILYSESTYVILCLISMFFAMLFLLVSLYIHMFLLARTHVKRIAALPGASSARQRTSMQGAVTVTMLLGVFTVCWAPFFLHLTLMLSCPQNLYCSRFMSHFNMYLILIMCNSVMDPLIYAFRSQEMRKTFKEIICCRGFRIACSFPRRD
The test system of a further series is Caco-2. Put plainly: Ratio of permeability across human Caco-2 cells from basolateral to apical side to apical to basolateral side. The series is classed as ADME, cell-based.
The target of series [7] is T1, Melanocortin receptor 4. Description: Agonist activity at human MC4 receptor expressed in CHO cells assessed as accumulation of cAMP production. The series is classed as functional, cell-based. The procedure, abridged:
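CHO cells transfected with human MC4R were stimulated by compound and accumulated cAMP was measured by ELISA. Intrinsic activity is expressed relative to α-MSH. Representative experiments were run 2–8 times.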
For orientation: cAMP levels reflect the balance of adenylyl cyclase and phosphodiesterase activity.

The nature of series [8]: Distribution coefficient, log D by shake flask method. In kind it is physicochemical. The note with it: octanol/water. An outline of the steps:
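log D was measured by the shake-flask method.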

Series [9] can be described thus: AUC in rat at 2.5 mg/kg, iv. In kind it is ADME, organism-based. More on the design: dose 2.5 mg/kg, route intravenous. The note with it: plasma. The procedure, abridged:
as §1

Series [10] in a line: Ratio of drug level in brain to plasma in po dosed DIO rat after 7 days. In kind it is ADME, organism-based. The note with it: read-out: BPR. The procedure, abridged: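 Chronic study in DIO rats given 3, 10 or 30 mg/kg orally once daily. A satellite group was sampled on day 1 and day 7 for plasma concentration-time profiles and brain/plasma ratio.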
Series [11] can be described thus: Bioavailability in rat at 10 mg/kg, po. In kind it is ADME, organism-based. The following applies: in vivo. An outline of the steps:
as §1

Series [12] is described as follows: Drug level in rat brain at 10 mg/kg, po after 4 hrs. The series is classed as ADME, organism-based. Further details: dose 10 mg/kg, route oral. The note with it: read-out: Drug uptake. An outline of the steps: as §1
A short description of series [13]: Volume of distribution in rat in rat at 2.5 mg/kg, iv. The series is classed as ADME, organism-based. Further details: dose 2.5 mg/kg, route intravenous. The note with it: in vivo. The procedure, abridged:
as §1

A short description of series [14]: Ratio of drug level in brain to plasma in rat at 10 mg/kg, po after 4 hrs. In kind it is ADME, organism-based. More on the design: dose 10 mg/kg, route oral. The note with it: read-out: BPR. An outline of the steps: as §1
The nature of series [15]: Tmax in rat at 10 mg/kg, po. In kind it is ADME, organism-based. More on the design: dose 10 mg/kg, route oral. The following applies: in vivo. An outline of the steps: as §1

pEC50, pKi: −log10 of the molar value. Bounds are passed on as bounds.

T1 sequence (P32245 whole entry): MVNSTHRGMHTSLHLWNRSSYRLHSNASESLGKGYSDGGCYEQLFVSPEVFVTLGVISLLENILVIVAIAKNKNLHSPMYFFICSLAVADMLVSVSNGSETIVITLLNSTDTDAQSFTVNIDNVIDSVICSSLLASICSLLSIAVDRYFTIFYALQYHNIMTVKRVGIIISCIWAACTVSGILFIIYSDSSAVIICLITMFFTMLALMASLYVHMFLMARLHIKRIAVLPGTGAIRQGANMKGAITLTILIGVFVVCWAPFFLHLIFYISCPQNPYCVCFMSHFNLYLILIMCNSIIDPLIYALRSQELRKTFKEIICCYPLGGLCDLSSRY
Chain of Melanocortin receptor 3 (P41968 whole entry): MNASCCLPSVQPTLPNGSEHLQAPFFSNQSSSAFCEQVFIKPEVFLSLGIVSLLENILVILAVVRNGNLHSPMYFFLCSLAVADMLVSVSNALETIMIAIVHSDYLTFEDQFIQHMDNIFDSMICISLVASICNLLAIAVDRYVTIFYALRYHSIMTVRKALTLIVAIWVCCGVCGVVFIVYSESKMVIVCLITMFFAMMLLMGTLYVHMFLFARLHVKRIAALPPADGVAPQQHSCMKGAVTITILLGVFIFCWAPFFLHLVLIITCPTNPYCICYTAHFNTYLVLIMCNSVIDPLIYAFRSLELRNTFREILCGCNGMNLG

`Cc1ccc(N2CCN(C(=O)[C@@H]3CN(C4CCOCC4)C[C@H]3c3ccc(Cl)cc3)CC2)c([C@@H](NC(=O)CCN(C)C)C(C)C)c1` (stereo in doubt; 13b-1): the pKi at Melanocortin receptor 3 was 6.59; at Melanocortin receptor 4 [6] it was 9.00; at Melanocortin receptor 5 it was 6.10. The Papp A→B in series [1] amounted to 0.16 ×10⁻⁶ cm/s. The compound further had a Cmax in [2] of 14 ng/mL. Also, the figures for the AUC in series [3] and in series [9] were 114 ng·h/mL and 307 ng·h/mL, respectively. In addition, the half-life in [4] was 7.1 h. This compound also displayed a clearance in series [5] of 129 mL/min/kg. In addition, the Ratio in the series on Caco-2 came to 23. Besides, the pEC50 on Melanocortin receptor 4 [7] was 8.42. Further, in series [8], the logD was 2.6. Moreover, the Kp at 168 h in series [10] was greater than 10. The compound also yielded a bioavailability in series [11] of 10%. For the same compound, the concentration at 4 h in series [12] was 19 ng/g. The Vd in series [13] was 80 L/kg. Also, in series [14], the Kp at 4 h is 3. Further, the Tmax in series [15] is 2.7 h.

The term pKi denotes −log10 of the Ki, conventionally taken in molar units. A high value points to a small Ki. What is called Papp A→B is how fast a substance crosses the layer from the apical side. By Cmax is commonly meant the maximum level reached in the sampled fluid or tissue. One may read the AUC as concentration integrated over time. The half-life is the time in which the quantity being followed falls by half. A lower half-life goes with fast loss. A word on the clearance: it is the volume of plasma or blood freed of the substance per unit of time. A low value points to a low capacity for elimination. As usually defined, the pEC50 is the negative decadic logarithm of the EC50, by convention in mol/L. The logD is lipophilicity at a set pH, counting ionised and neutral species. Higher therefore signals higher lipophilicity. By bioavailability is commonly meant the share of a dose that reaches the circulation, judged against a reference dose that is usually intravenous. Read a high bioavailability as good availability. The Vd is a proportionality between amount in the body and measured concentration, not a real space. Higher therefore signals extensive tissue distribution. Usually Tmax stands for the time from dosing to the highest level.
